Assay outcomes from PubChem.
The sample as a whole holds a higher share of hits than the screen did.
INS-1E rescue = preserves ATP levels in cytokine-treated INS-1E cells. protection from cytokine-induced ATP loss, % at 10 µM. AID 488910. 0.1% of 20,000 active. INS-1E cytokine-induced death, ATP luminescence, 48 h; normalised: neutral wells 0, positive control 100;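 active = mean replicate protection from cytokine-induced ATP loss at least 50% and at least 75% of replicates each reaching 50%; inconclusive = meets only one of the two criteria, mean or replicate share; inactive = fails both the mean and replicate share criteria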
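assay system = INS-1E rat insulinoma cells | amount = 8000 cells per well | medium = phenol-red-free RPMI with 5% fetal bovine serum | doses = one compound concentration, pin transfer | timing = 48 h cytokine plus compound treatment, 10 min reagent incubation | also added = IL-1β, TNF-α and IFN-γ cytokine mix | signal = CellTiter-Glo luminescence measuring cellular ATP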
A1 apoptosis 2 = blocks A1, raising caspase activity; MEF A1-2A-BIM cells, caspase-Glo luminescence, 3 h; percent of clofoctol response, DMSO zero; caspase activation, % (test concentration not listed); 24,000 tested, under 10 active; AID 2465; in the data active = caspase activation above about 5.9%; inconclusive = no clear call, values can overlap the other calls; inactive = below about 2.2%
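system = A1-2A-BIM-expressing MEF cells | quantity = 2500 MEF cells/well | dosing = 50 nL compound per well, pinned | schedule = overnight cell settling, then 3 h compound exposure, 37 °C | signal = luminescence from DEVD-luciferin Caspase-Glo reagent, 1:1 in 50 mM HEPES, 1 h RT | read-out = Caspase-3/7 activation, seen as rise in luminescence signal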
T cruzi HTS = inhibitors of intracellular Trypanosoma cruzi | intracellular Trypanosoma cruzi in host cells, plate reader | activity score (inhibition), % at 5.01 µM | 4.9% of 22,000 active | AID 651903; in the data active = activity score above about 55%; inconclusive = no clear call, values can overlap the other calls;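 also: parasites and compound incubated about four days before reading; 0% = median of neutral control wells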
Starred values were filed as active, the others as inactive; u = inconclusive; x = no result shown.

SMILES | INS-1E rescue | A1 apoptosis 2 | T cruzi HTS
C[C@H]1CN([C@@H](C)CO)C(=O)c2cc(NC(=O)Cc3cn(C)c4ccccc34)ccc2O[C@H]1CN(C)Cc1ccc(C(F)(F)F)cc1 | x | 0 | 43*
Cc1noc(C)c1S(=O)(=O)Nc1ccc2c(c1)C(=O)N([C@H](C)CO)C[C@H](C)[C@H](CN(C)C(=O)Nc1ccc(C(F)(F)F)cc1)O2 | x | x | 73*
COc1ccc(S(=O)(=O)Nc2ccc3c(c2)C(=O)N([C@@H](C)CO)C[C@@H](C)[C@@H](CN(C)C(=O)C2CCCCC2)OCCCC[C@H](C)O3)cc1 | x | 0 | x
C[C@@H]1CN([C@H](C)CO)C(=O)c2cccc(NC(=O)Nc3ccc4c(c3)OCO4)c2O[C@H]1CN(C)Cc1ccc(C(F)(F)F)cc1 | -7 | 0 | 9
C[C@@H]1CN([C@@H](C)CO)C(=O)Cc2cc(NC(=O)Cc3cn(C)c4ccccc34)ccc2O[C@@H]1CN(C)Cc1ccccc1 | -16 | -1 | 21
O=C(CCCCCC(=O)N/N=C/CCC1CCCCC1)NO | x | 1 | x
O=C(NO)c1cccc(C(=O)N/N=C/c2ccc(B(O)O)cc2)c1 | -14 | -3 | -16
COc1ccc(CN(C)C[C@H]2Oc3ccc(NC(=O)Nc4ccc(OC)cc4)cc3CC(=O)N([C@H](C)CO)C[C@@H]2C)cc1 | x | 0 | x
C[C@@H]1CN([C@H](C)CO)C(=O)Cc2cc(NC(=O)Nc3cccc4ccccc34)ccc2O[C@H]1CN(C)Cc1ccc(Oc2ccccc2)cc1 | -10 | x | 57*
C[C@@H]1CCCCO[C@@H](CN(C)Cc2ccccc2)[C@@H](C)CN([C@H](C)CO)C(=O)c2cc(NC(=O)Nc3cccc4ccccc34)ccc2O1 | 1 | 0 | 57*
COC(=O)CCCCCCC(=O)N/N=C/c1ccc(OCCCN(C)C)cc1 | 9 | x | 81*
C[C@@H]1CN([C@H](C)CO)C(=O)c2cccc(NC(=O)c3cnccn3)c2O[C@H]1CN(C)Cc1ccc(Oc2ccccc2)cc1 | -22 | x | 33
C[C@@H]1CN([C@H](C)CO)C(=O)c2cccc(NS(=O)(=O)c3ccc(F)cc3)c2O[C@@H]1CN(C)CC1CCCCC1 | -4 | 2 | 1
O=C(CCCCCC(=O)Nc1ccccc1O)N/N=C/c1cccnc1 | x | 3 | x
C[C@@H]1CCCCO[C@@H](CN(C)C(=O)Nc2ccc(C(F)(F)F)cc2)[C@@H](C)CN([C@H](C)CO)C(=O)c2cc(NC(=O)CCC(F)(F)F)ccc2O1 | 5 | x | 13
C[C@@H]1CCCCO[C@@H](CN(C)C)[C@@H](C)CN([C@@H](C)CO)C(=O)c2cc(NS(=O)(=O)c3cccs3)ccc2O1 | x | -1 | x
C[C@@H]1CCCCO[C@@H](CN(C)S(=O)(=O)c2ccc(Cl)cc2)[C@H](C)CN([C@H](C)CO)C(=O)c2cc(NC(=O)NC3CCCCC3)ccc2O1 | x | 0 | x
COc1ccc(S(=O)(=O)Nc2ccc3c(c2)CC(=O)N([C@@H](C)CO)C[C@@H](C)[C@H](CN(C)Cc2ccc(C(F)(F)F)cc2)O3)cc1 | x | -1 | x
C[C@H]1CCCCO[C@@H](CN(C)C(=O)C2CCCCC2)[C@@H](C)CN([C@@H](C)CO)C(=O)c2cc(NC(=O)Nc3ccc(C(F)(F)F)cc3)ccc2O1 | x | 1 | x
COc1ccc(NC(=O)Nc2ccc3c(c2)CC(=O)N([C@H](C)CO)C[C@@H](C)[C@@H](CN(C)Cc2ccc(-c4ccccc4)cc2)O3)cc1 | -10 | x | 72*
C[C@H](CO)N1C[C@H](C)[C@H](CN(C)S(=O)(=O)c2ccc(C#N)cc2)Oc2ncc(C#Cc3ccc(C(F)(F)F)cc3)cc2C1=O | -11 | 1 | 87*
Cc1cc(C(=O)Nc2cccc3c2O[C@@H](CN(C)Cc2ccc(Oc4ccccc4)cc2)[C@H](C)CN([C@H](C)CO)C3=O)n(C)n1 | -14 | x | 50
Cc1ccc(S(=O)(=O)Nc2ccc3c(c2)CC(=O)N([C@@H](C)CO)C[C@@H](C)[C@@H](CN(C)S(=O)(=O)c2ccc(Cl)cc2)O3)cc1 | 1 | 0 | 62*
C[C@@H]1CN([C@H](C)CO)C(=O)c2cccc(NC(=O)c3nc4ccccc4s3)c2O[C@@H]1CN(C)Cc1ccc(C(F)(F)F)cc1 | -63 | x | 69
C[C@H](CO)N1C[C@H](C)[C@@H](CN(C)C(=O)Nc2ccc(C(F)(F)F)cc2)Oc2c(NC(=O)c3ccncc3)cccc2C1=O | 11 | 0 | 15
SMILES | INS-1E rescue | A1 apoptosis 2 | T cruzi HTS
C[C@H]1CN([C@@H](C)CO)C(=O)c2cccc(NC(=O)C3CC3)c2O[C@@H]1CN(C)Cc1ccc(Oc2ccccc2)cc1 | -27 | x | 68*
Cc1ccc(S(=O)(=O)Nc2ccc3c(c2)C(=O)N([C@H](C)CO)C[C@@H](C)[C@@H](CN(C)Cc2ccc4c(c2)OCO4)O3)cc1 | -4 | -1 | 8
O=C(NO)c1cccc(C(=O)N/N=C/c2ccc([N+](=O)[O-])c(O)c2)c1 | 3 | -1 | 5
C[C@@H]1CN([C@@H](C)CO)C(=O)c2cccc(NC(=O)C3CCCCC3)c2O[C@H]1CN(C)S(=O)(=O)c1ccc(F)cc1 | 4 | -1 | 18
C[C@@H]1CN([C@H](C)CO)C(=O)Cc2cc(NC(=O)Nc3ccc4c(c3)OCO4)ccc2O[C@H]1CN(C)Cc1ccc(Cl)c(Cl)c1 | -13 | x | 68*
C[C@@H]1CN([C@@H](C)CO)C(=O)Cc2cc(NS(=O)(=O)c3ccc(Cl)cc3)ccc2O[C@H]1CN(C)Cc1ccc2c(c1)OCO2 | x | -1 | x
Cc1ccc(S(=O)(=O)N(C)C[C@H]2Oc3ccc(NC(=O)Nc4cccc5ccccc45)cc3CC(=O)N([C@@H](C)CO)C[C@H]2C)cc1 | -5 | 2 | 67*
Cc1ccc(S(=O)(=O)N(C)C[C@H]2Oc3c(NC(=O)Nc4cccc5ccccc45)cccc3C(=O)N([C@H](C)CO)C[C@H]2C)cc1 | 10 | 1 | 39
C[C@@H]1CN([C@@H](C)CO)C(=O)c2cc(NC(=O)CCCN(C)C)ccc2O[C@@H](C)CCCCO[C@@H]1CN(C)C(=O)Nc1ccc2c(c1)OCO2 | x | -1 | x
C[C@H]1CN([C@@H](C)CO)C(=O)CCCn2cc(nn2)CO[C@H]1CN(C)S(=O)(=O)c1ccc(C#N)cc1 | x | 0 | -16
C[C@H]1CN([C@@H](C)CO)C(=O)Cc2cc(NS(=O)(=O)c3ccc(Cl)cc3)ccc2O[C@@H]1CN(C)Cc1ccc(C(=O)Nc2ccccc2N)cc1 | x | 1 | x
C[C@H]1CN([C@@H](C)CO)C(=O)CCCn2nncc2CO[C@H]1CN(C)Cc1ccc(Cl)c(Cl)c1 | x | x | 13
C[C@H](CO)N1C[C@H](C)[C@H](CN(C)S(=O)(=O)c2ccc(-c3ccccc3)cc2)OCc2cn(nn2)CCCC1=O | x | 1 | 12
C[C@H](CO)N1C[C@H](C)[C@H](CN(C)S(=O)(=O)c2ccc(F)cc2)Oc2ncc(-c3cc4ccccc4o3)cc2C1=O | x | x | 52
C[C@@H]1CN([C@@H](C)CO)C(=O)CCCn2nncc2CO[C@H]1CN(C)S(=O)(=O)c1ccc(-c2ccccc2)cc1 | -4 | 2 | 11
C[C@@H]1CCCCO[C@H](CN(C)C(=O)Nc2ccc(C(F)(F)F)cc2)[C@@H](C)CN([C@H](C)CO)C(=O)c2cc(NC(=O)NC3CCCCC3)ccc2O1 | -4 | x | 68*
